Experimental findings from ChEMBL document CHEMBL5247671, “Design and Synthesis of Pyrazole-Based Macrocyclic Kinase Inhibitors Targeting BMPR2” (ACS Med Chem Lett, 2023) are described below.

Experiment [1] deals with Mitogen-activated protein kinase 8 (Homo sapiens) (UniProt P45983). As to the kind of experiment: Inhibition of JNK1 (unknown origin) assessed as residual activity at 1 uM by Kinomescan assay relative to staurosporine.
In experiment [2] the target is T1, Bone morphogenetic protein receptor type-2 (Homo sapiens) (UniProt Q13873).
T1 sequence (whole entry): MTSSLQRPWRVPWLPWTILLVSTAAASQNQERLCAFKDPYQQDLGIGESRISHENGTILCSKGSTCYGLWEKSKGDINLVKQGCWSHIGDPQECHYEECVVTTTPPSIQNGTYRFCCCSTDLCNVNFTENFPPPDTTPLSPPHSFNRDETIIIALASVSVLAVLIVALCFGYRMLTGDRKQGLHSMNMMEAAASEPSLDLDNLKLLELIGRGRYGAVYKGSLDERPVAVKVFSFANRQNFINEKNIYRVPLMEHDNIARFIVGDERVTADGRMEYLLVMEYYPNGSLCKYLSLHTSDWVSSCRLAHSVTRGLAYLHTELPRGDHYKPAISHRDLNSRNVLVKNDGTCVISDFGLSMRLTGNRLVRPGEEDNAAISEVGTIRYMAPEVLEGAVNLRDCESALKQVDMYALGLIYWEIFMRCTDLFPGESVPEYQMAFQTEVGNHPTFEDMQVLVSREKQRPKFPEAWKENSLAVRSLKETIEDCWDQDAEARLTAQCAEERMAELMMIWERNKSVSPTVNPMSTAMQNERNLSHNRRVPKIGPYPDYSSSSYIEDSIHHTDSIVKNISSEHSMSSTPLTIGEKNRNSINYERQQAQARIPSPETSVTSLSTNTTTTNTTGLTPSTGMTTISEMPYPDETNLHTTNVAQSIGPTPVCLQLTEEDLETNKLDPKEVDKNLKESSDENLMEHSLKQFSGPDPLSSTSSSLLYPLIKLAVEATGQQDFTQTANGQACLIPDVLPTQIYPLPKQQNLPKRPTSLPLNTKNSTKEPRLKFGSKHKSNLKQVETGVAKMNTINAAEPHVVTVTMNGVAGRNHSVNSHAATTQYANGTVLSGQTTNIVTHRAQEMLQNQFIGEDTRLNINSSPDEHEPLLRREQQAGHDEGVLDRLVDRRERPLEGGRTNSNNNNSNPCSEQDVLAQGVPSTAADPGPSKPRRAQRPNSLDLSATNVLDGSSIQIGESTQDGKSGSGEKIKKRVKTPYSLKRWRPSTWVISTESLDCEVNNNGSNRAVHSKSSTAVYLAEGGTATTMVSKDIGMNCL
Put plainly: Inhibition of BMPR2 (unknown origin) assessed as residual activity at 1 uM by Kinomescan assay relative to staurosporine.

The target in experiment [3] is Glycogen synthase kinase-3 alpha (Homo sapiens, UniProt P49840). Put plainly: Inhibition of GSK3A (unknown origin) assessed as residual activity at 1 uM by Kinomescan assay relative to staurosporine.
Experiment [4] addresses Serine/threonine-protein kinase 24 (Homo sapiens) (UniProt Q9Y6E0). As to the kind of experiment: Inhibition of recombinant MST3 (unknown origin) at 10 uM by DSF assay relative to staurosporine. In a few lines:
(§1)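 Differential scanning fluorimetry on an in-house panel of 90 recombinant kinases. Stabilization is read as the shift in melting temperature (ΔTm) relative to ligand-free protein. Staurosporine served as the positive control, and binding was also compared against its ΔTm.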
For orientation: In DSF a fluorescence change marks the thermal transition of the protein.

Experiment [5] addresses T2, MAP/microtubule affinity-regulating kinase 4 (Homo sapiens) (UniProt Q96L34).
T2 sequence (whole entry): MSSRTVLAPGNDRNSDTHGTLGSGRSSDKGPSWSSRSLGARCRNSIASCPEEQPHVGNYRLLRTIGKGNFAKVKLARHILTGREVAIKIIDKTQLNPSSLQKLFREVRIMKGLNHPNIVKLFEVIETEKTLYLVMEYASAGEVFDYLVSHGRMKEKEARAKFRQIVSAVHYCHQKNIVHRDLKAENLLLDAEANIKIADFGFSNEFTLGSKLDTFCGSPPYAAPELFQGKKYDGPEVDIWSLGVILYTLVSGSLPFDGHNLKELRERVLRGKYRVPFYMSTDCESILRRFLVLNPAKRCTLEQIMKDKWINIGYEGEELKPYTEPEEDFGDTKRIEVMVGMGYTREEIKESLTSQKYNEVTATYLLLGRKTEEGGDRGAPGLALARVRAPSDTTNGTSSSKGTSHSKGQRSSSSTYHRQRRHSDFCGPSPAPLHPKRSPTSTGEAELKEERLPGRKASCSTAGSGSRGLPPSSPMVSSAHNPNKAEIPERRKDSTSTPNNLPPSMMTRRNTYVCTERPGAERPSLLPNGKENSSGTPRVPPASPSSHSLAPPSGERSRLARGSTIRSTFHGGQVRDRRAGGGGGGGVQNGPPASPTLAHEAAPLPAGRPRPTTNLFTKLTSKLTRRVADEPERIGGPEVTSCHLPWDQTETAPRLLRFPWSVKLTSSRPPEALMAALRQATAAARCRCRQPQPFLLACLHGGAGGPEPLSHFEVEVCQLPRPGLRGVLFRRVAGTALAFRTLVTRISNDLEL
As to the kind of experiment: Binding affinity to recombinant MARK4 (unknown origin) assessed as change in melting temperature at 10 uM by DSF assay. In a few lines:
as §1

The target in experiment [6] is T3, Serine/threonine-protein kinase 4 (Homo sapiens) (UniProt Q13043).
T3 sequence (whole entry): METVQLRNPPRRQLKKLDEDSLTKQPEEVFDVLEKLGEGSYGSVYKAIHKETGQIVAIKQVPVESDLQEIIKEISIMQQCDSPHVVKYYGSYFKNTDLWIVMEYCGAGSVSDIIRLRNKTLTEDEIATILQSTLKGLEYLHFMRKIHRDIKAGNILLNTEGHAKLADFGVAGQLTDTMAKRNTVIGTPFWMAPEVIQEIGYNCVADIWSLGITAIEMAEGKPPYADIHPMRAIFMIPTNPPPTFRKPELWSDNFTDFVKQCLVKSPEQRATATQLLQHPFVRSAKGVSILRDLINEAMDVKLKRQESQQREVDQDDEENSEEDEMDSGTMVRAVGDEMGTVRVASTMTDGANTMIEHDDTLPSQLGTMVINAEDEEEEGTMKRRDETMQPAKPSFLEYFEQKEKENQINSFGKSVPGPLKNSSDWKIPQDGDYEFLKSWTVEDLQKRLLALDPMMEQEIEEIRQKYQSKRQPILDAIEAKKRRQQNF
As to the kind of experiment: Inhibition of recombinant STK4 (unknown origin) at 10 uM by DSF assay relative to staurosporine. In outline: as §1

Experiment [7] concerns the target T4, Glycogen synthase kinase-3 beta (Homo sapiens, UniProt P49841). Put plainly: Inhibition of N-terminal NanoLuc-fused full length intact GSK3B (unknown origin) transfected in HEK293T cells incubated for 2 hrs in presence of tracer K8 by NanoBRET assay. In kind it is cell-based. In a few lines:
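Cellular target engagement by NanoBRET in intact cells expressing NanoLuc-fused GSK3A or GSK3B, with EC50 values derived from tracer displacement.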

Experiment [8] deals with T4, Glycogen synthase kinase-3 beta. As to the kind of experiment: Inhibition of N-terminal NanoLuc-fused full length lysed GSK3B (unknown origin) transfected in HEK293T cells incubated for 2 hrs in presence of tracer K8 by NanoBRET assay. Type of experiment: cell-based. In outline:
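GSK3B NanoBRET run in the lysed mode, with cells permeabilized by digitonin to bypass compound cell penetration. EC50 values were derived from tracer displacement.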
(In BRET a luciferase serves as donor, and the signal depends on an acceptor being close.)

T4 sequence (P49841 whole entry, the tested form may be a part): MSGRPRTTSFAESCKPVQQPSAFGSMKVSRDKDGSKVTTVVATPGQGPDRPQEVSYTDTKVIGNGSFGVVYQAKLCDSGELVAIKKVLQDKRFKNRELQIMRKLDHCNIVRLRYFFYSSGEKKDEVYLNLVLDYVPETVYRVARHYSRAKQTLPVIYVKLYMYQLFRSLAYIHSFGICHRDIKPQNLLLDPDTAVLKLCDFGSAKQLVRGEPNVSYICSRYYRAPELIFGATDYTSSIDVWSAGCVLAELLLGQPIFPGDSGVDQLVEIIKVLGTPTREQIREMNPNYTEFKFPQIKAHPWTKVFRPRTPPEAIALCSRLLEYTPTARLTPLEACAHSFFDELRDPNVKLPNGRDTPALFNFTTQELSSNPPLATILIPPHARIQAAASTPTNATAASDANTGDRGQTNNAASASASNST
Sequence of Glycogen synthase kinase-3 alpha (P49840 2-483 limits assumed): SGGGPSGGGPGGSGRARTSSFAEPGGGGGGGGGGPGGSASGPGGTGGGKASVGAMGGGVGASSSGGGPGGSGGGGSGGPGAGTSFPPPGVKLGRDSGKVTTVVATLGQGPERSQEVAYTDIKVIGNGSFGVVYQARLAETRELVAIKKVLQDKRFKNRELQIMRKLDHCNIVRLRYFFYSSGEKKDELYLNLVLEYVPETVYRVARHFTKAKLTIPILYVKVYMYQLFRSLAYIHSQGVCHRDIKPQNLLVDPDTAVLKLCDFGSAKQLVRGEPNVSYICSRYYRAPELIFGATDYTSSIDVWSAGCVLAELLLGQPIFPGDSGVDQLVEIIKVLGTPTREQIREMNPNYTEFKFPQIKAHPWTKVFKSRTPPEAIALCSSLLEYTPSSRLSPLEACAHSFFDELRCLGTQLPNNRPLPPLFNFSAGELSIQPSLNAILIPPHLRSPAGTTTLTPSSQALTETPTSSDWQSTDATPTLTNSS
Sequence of Mitogen-activated protein kinase 8 (Homo sapiens) (P45983 whole entry): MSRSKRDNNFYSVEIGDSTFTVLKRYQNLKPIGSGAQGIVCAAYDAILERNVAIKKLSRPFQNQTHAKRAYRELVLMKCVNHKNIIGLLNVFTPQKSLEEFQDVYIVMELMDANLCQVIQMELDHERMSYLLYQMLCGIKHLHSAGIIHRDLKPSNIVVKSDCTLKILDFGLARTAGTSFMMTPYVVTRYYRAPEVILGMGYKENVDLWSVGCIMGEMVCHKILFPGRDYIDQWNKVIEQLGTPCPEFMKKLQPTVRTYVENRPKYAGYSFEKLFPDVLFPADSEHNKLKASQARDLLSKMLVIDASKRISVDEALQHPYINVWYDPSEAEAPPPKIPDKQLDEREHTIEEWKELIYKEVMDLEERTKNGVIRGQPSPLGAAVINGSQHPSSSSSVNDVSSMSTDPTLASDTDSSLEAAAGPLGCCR
Sequence of Serine/threonine-protein kinase 24 (Homo sapiens) (Q9Y6E0 whole entry, looked up): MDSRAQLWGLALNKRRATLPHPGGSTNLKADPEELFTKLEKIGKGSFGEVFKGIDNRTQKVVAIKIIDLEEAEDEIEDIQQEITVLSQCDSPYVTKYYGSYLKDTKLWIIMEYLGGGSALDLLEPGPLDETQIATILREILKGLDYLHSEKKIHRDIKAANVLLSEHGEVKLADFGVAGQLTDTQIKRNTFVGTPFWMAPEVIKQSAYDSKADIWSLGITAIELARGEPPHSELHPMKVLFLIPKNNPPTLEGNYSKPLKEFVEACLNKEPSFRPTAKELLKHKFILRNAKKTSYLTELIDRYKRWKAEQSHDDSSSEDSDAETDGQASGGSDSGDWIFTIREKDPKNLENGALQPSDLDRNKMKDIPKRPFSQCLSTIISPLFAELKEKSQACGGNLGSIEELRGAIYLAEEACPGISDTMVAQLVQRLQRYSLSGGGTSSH

As a reminder, the inhibition is how much of the control response was suppressed. One may read the ΔTm as the change in melting temperature against a reference sample. By IC50 is commonly meant the midpoint of a concentration-inhibition curve. As for `O=C1NCCc2ccc(cc2)Nc2nccc(n2)Nc2cc1[nH]n2`, the Activity in experiment [1] worked out at 27%; in experiment [2] it was 8.3%; in experiment [3] it was 16%. In addition, the inhibition in experiment [4] is 44%; in experiment [6] it was 22%. Besides, the ΔTm in experiment [5] came to 3.8 °C. The values for the IC50 in experiment [7] and in experiment [8] were 34 µM and 2.3 µM, respectively.
